# Experimental data from ChEMBL document CHEMBL1806473, “Structure-based optimization of click-based histone deacetylase inhibitors” (Eur J Med Chem, 2011).
# Tests used:
# A498 [1] = experiment: Antiproliferative activity against human A498 cells by SRB assay; format: functional
# Summary of the method: (§1)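 Tested in the NCI in vitro human tumor cell line screen, run by the National Cancer Institute. Each compound was given at five concentrations (100, 10, 1.0, 0.1 and 0.01 μM). GI50 is the drug concentration that reduces growth of treated cells to half that of control cells during drug incubation, judged from the SRB signal.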
# SF-268 = experiment: Cytotoxicity against human SF268 cells; format: cell-based
# Summary of the method: (§2)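 Tested in the NCI in vitro disease-oriented human tumour cell line screen, with screening performed by NCI. Growth was read by SRB signal over the drug incubation period at five concentrations: 100, 10, 1.0, 0.1 and 0.01 μM. GI50 is the concentration that reduces growth of treated cells to half that of control cells.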
# DU-145 = experiment: Antiproliferative activity against human DU145 cells by SRB assay; format: functional; summary of the method: as §1
# T47D = experiment: Antiproliferative activity against human T47D cells by SRB assay; format: functional
# Summary of the method: (§3)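 Cell growth was tested in the NIH in vitro disease-oriented human tumor cell line screen, which NCI ran for these compounds. Compounds were tested at five concentrations (100, 10, 1.0, 0.1 and 0.01 μM), and growth was read by SRB signal. GI50 is the drug concentration that reduces growth of treated cells to half that of control cells during drug incubation.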
# COLO 205 [2] = experiment: Cytotoxicity against human COLO205 cells; format: cell-based; summary of the method: as §2
# HCT-116 [3] = experiment: Antiproliferative activity against human HCT116 cells by SRB assay; format: functional; summary of the method: as §1
# HCC 2998 [4] = experiment: Cytotoxicity against human HCC2998 cells; format: cell-based; summary of the method: as §2
# RXF 393 = experiment: Antiproliferative activity against human RXF393 cells by SRB assay; format: functional; summary of the method: as §1
# UACC-257 [5] = experiment: Antiproliferative activity against human UACC257 cells by SRB assay; format: functional; summary of the method: as §3
# HCC 2998 [6] = experiment: Antiproliferative activity against human HCC2998 cells by SRB assay; format: functional; summary of the method: as §1
# SN12C = experiment: Antiproliferative activity against human SN12C cells by SRB assay; format: functional; summary of the method: as §1
# HCT-15 = experiment: Antiproliferative activity against human HCT15 cells by SRB assay; format: functional; summary of the method: as §1
# TK-10 [7] = experiment: Antiproliferative activity against human TK10 cells by SRB assay; format: functional; summary of the method: as §3
# SNB-19 [8] = experiment: Cytotoxicity against human SNB19 cells; format: cell-based
# Summary of the method: (§4)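 Screened by NCI in its in vitro disease-oriented human tumour cell line panel. Compounds tested at five concentrations (100, 10, 1.0, 0.1 and 0.01 μM). Growth read by sulforhodamine B (SRB) signal. GI50 is the concentration reducing growth of treated cells to half that of control cells during the drug incubation.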
# CAKI-1 = experiment: Antiproliferative activity against human Caki1 cells by SRB assay; format: functional; summary of the method: as §1
# TK-10 [9] = experiment: Cytotoxicity against human TK10 cells; format: cell-based; summary of the method: as §4
# OVCAR-8 [10] = experiment: Antiproliferative activity against human OVCAR8 cells by SRB assay; format: functional; summary of the method: as §1
# A549 = experiment: Antiproliferative activity against human A549 cells by SRB assay; format: functional; summary of the method: as §1
# UACC-257 [11] = experiment: Cytotoxicity against human UACC257 cells; format: cell-based; summary of the method: as §4
# SNB-19 [12] = experiment: Antiproliferative activity against human SNB19 cells by SRB assay; format: functional; summary of the method: as §1
# NCI/ADR-RES [13] = experiment: Antiproliferative activity against human NCI/ADR-RES cells by SRB assay; format: functional; summary of the method: as §1
# SW-620 [14] = experiment: Antiproliferative activity against human SW620 cells by SRB assay; format: functional; summary of the method: as §3
# K562 = experiment: Antiproliferative activity against human K562 cells by SRB assay; format: functional; summary of the method: as §1
# NCI/ADR-RES [15] = experiment: Cytotoxicity against human NCI/ADR-RES cells; format: cell-based; summary of the method: as §2
# OVCAR-8 [16] = experiment: Cytotoxicity against human OVCAR8 cells; format: cell-based
# 786-0 = experiment: Antiproliferative activity against human 786-0 cells by SRB assay; format: functional; summary of the method: as §1
# HCT-116 [17] = experiment: Cytotoxicity against human HCT116 cells; format: cell-based; summary of the method: as §2
# UO-31 [18] = experiment: Antiproliferative activity against human UO31 cells by SRB assay; format: functional; summary of the method: as §3
# HOP-92 [19] = experiment: Cytotoxicity against human HOP92 cells; format: cell-based
# HOP-92 [20] = experiment: Antiproliferative activity against human HOP92 cells by SRB assay; format: functional; summary of the method: as §1
# OVCAR-4 [21] = experiment: Antiproliferative activity against human OVCAR4 cells by SRB assay; format: functional; summary of the method: as §1
# MDA-MB-231 = experiment: Cytotoxicity against human MDA-MB-231 cells; format: functional; summary of the method: as §2
# SNB-75 = experiment: Antiproliferative activity against human SNB75 cells by SRB assay; format: functional; summary of the method: as §3
# OVCAR-3 = experiment: Cytotoxicity against human OVCAR3 cells; format: cell-based; summary of the method: as §2
# OVCAR-5 = experiment: Cytotoxicity against human OVCAR5 cells; format: cell-based; summary of the method: as §2
# SF-295 = experiment: Cytotoxicity against human SF295 cells; format: cell-based; summary of the method: as §2
# CCRF-CEM [22] = experiment: Antiproliferative activity against human CCRF-CEM cells by SRB assay; format: functional; summary of the method: as §1
# COLO 205 [23] = experiment: Antiproliferative activity against human COLO205 cells by SRB assay; format: functional; summary of the method: as §1
# SK-MEL-5 = experiment: Cytotoxicity against human SK-MEL-5 cells; format: cell-based
# LOX IMVI = experiment: Antiproliferative activity against human LOXIMVI cells by SRB assay; format: functional; summary of the method: as §1
# OVCAR-4 [24] = experiment: Cytotoxicity against human OVCAR4 cells; format: cell-based
# CCRF-CEM [25] = experiment: Cytotoxicity against human CCRF-CEM cells; format: cell-based
# MDA-MB-468 [26] = experiment: Antiproliferative activity against human MDA-MB-468 cells by SRB assay; format: functional; summary of the method: as §1
# UO-31 [27] = experiment: Cytotoxicity against human UO31 cells; format: cell-based; summary of the method: as §4
# SW-620 [28] = experiment: Cytotoxicity against human SW620 cells; format: cell-based; summary of the method: as §4
# U-251 = experiment: Cytotoxicity against human U251 cells; format: cell-based; summary of the method: as §4
# PC-3 = experiment: Cytotoxicity against human PC3 cells; format: cell-based
# SK-MEL-2 = experiment: Antiproliferative activity against human SK-MEL-2 cells by SRB assay; format: functional; summary of the method: as §1
# HL-60(TB) = experiment: Antiproliferative activity against human HL-60(TB) cells by SRB assay; format: functional; summary of the method: as §2
# NCI-H322M = experiment: Cytotoxicity against human NCI-H322M cells; format: cell-based
# SK-MEL-28 [29] = experiment: Antiproliferative activity against human SK-MEL-28 cells by SRB assay; format: functional; summary of the method: as §1
# SK-MEL-28 [30] = experiment: Cytotoxicity against human SK-MEL-28 cells; format: cell-based
# MDA-MB-435 = experiment: Cytotoxicity against human MDA-MB-435 cells; format: cell-based
# KM12 = experiment: Cytotoxicity against human KM12 cells; format: cell-based
# A498 [31] = experiment: Cytotoxicity against human A498 cells; format: cell-based
# MDA-MB-468 [32] = experiment: Cytotoxicity against human MDA-MB-468 cells; format: cell-based; summary of the method: as §2
structure (smiles),measurement,setting,value
O=C(/C=C/c1cn(C(/C=C/c2ccccc2)Cc2ccccc2)nn1)NO (configuration not stated),GI50,A498 [1],1160 nM
same,LC50,SF-268,9170 nM
same,GI50,DU-145,1080 nM
same,GI50,T47D,411 nM
same,LC50,COLO 205 [2],8000 nM
same,GI50,HCT-116 [3],382 nM
same,LC50,HCC 2998 [4],6120 nM
same,GI50,RXF 393,1210 nM
same,GI50,UACC-257 [5],1680 nM
same,GI50,HCC 2998 [6],1240 nM
same,GI50,SN12C,2340 nM
same,GI50,HCT-15,1590 nM
same,GI50,TK-10 [7],827 nM
same,LC50,SNB-19 [8],18800 nM
same,GI50,CAKI-1,440 nM
same,LC50,TK-10 [9],12900 nM
same,GI50,OVCAR-8 [10],630 nM
same,GI50,A549,1410 nM
same,LC50,UACC-257 [11],93700 nM
same,GI50,SNB-19 [12],2000 nM
same,GI50,NCI/ADR-RES [13],342 nM
same,GI50,SW-620 [14],892 nM
same,GI50,K562,1050 nM
same,LC50,NCI/ADR-RES [15],> 100000 nM
same,LC50,OVCAR-8 [16],> 100000 nM
same,GI50,786-0,1380 nM
same,LC50,HCT-116 [17],5970 nM
same,GI50,UO-31 [18],650 nM
same,LC50,HOP-92 [19],11600 nM
same,GI50,HOP-92 [20],1080 nM
same,GI50,OVCAR-4 [21],1750 nM
same,LC50,MDA-MB-231,53900 nM
same,GI50,SNB-75,258 nM
same,LC50,OVCAR-3,8700 nM
same,LC50,OVCAR-5,22300 nM
same,LC50,SF-295,6560 nM
same,GI50,CCRF-CEM [22],320 nM
same,GI50,COLO 205 [23],1100 nM
same,LC50,SK-MEL-5,5300 nM
same,GI50,LOX IMVI,521 nM
same,LC50,OVCAR-4 [24],61600 nM
same,LC50,CCRF-CEM [25],> 100000 nM
same,GI50,MDA-MB-468 [26],1520 nM
same,LC50,UO-31 [27],6570 nM
same,LC50,SW-620 [28],13600 nM
same,LC50,U-251,5840 nM
same,LC50,PC-3,> 100000 nM
same,GI50,SK-MEL-2,1890 nM
same,GI50,HL-60(TB),670 nM
same,LC50,NCI-H322M,46700 nM
same,GI50,SK-MEL-28 [29],1300 nM
same,LC50,SK-MEL-28 [30],9400 nM
same,LC50,MDA-MB-435,15700 nM
same,LC50,KM12,34200 nM
same,LC50,A498 [31],5460 nM
O=C(/C=C/c1ccc(CN(CCO)CCc2c[nH]c3ccccc23)cc1)NO [DACINOSTAT],GI50,A498 [1],1110 nM
same,LC50,SF-268,92100 nM
same,GI50,DU-145,580 nM
same,GI50,T47D,444 nM
same,LC50,COLO 205 [2],50400 nM
same,GI50,HCT-116 [3],347 nM
same,GI50,RXF 393,< 10 nM
same,LC50,MDA-MB-468 [32],94300 nM
same,GI50,UACC-257 [5],393 nM
same,GI50,SN12C,1620 nM
same,GI50,HCT-15,2070 nM
same,GI50,TK-10 [7],495 nM
same,LC50,SNB-19 [8],31700 nM
same,GI50,CAKI-1,619 nM
same,LC50,TK-10 [9],> 100000 nM
same,GI50,OVCAR-8 [10],450 nM
same,GI50,A549,1090 nM
same,LC50,UACC-257 [11],44800 nM
same,GI50,SNB-19 [12],1530 nM
same,GI50,NCI/ADR-RES [13],180 nM
same,GI50,SW-620 [14],478 nM
same,GI50,K562,550 nM
same,LC50,NCI/ADR-RES [15],> 100000 nM
same,LC50,OVCAR-8 [16],92500 nM
same,GI50,786-0,2380 nM
same,LC50,HCT-116 [17],51200 nM
same,GI50,UO-31 [18],1120 nM
same,LC50,HOP-92 [19],68200 nM
same,GI50,HOP-92 [20],199 nM
same,GI50,OVCAR-4 [21],3210 nM
same,GI50,SNB-75,318 nM
same,LC50,OVCAR-3,51000 nM
same,LC50,OVCAR-5,38900 nM
same,LC50,SF-295,6910 nM
same,GI50,CCRF-CEM [22],251 nM
same,GI50,COLO 205 [23],1080 nM
same,LC50,SK-MEL-5,4020 nM
same,GI50,LOX IMVI,1080 nM
same,LC50,OVCAR-4 [24],> 100000 nM
same,LC50,CCRF-CEM [25],> 100000 nM
same,GI50,MDA-MB-468 [26],452 nM
same,LC50,UO-31 [27],52800 nM
same,LC50,SW-620 [28],81300 nM
same,LC50,U-251,5820 nM
same,LC50,PC-3,73500 nM
same,GI50,HL-60(TB),249 nM
same,LC50,NCI-H322M,> 100000 nM
same,GI50,SK-MEL-28 [29],993 nM
same,LC50,SK-MEL-28 [30],31900 nM
same,LC50,MDA-MB-435,28800 nM
same,LC50,KM12,29900 nM
same,LC50,A498 [31],5880 nM
